Measured values: ChEMBL document CHEMBL3244258, “Derivatives of tetrahydro-1,4-benzodiazepines as potential antihypertensive agents” (1977)

Key:
[1] = system: Rattus norvegicus; assay: Antihypertensive activity in left kidney ligation and contralateral nephrectomy-induced hypertensive Sprague-Dawley rat model assessed as change in systolic blood pressure at 75 mg/kg, po administered via stomach tube; format: functional, Artery
In short: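 Conscious female rats made hypertensive by figure-8 ligature of left kidney, contralateral nephrectomy 1 week later. Dosed orally by stomach tube. Systolic pressure measured at the tail with occluding and sensing cuffs and a pressure transducer, before dosing and 1.5 and 4 h after. Values are group means of 4 or 8 rats.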

[2] = system: Rattus norvegicus; assay: Antihypertensive activity in pithed rat assessed as change in sympathetic outflow activation-induced systemic pressor response at 10 mg/kg, iv at 5 Hz frequency; format: functional
In short: (§1)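 Pithed-rat preparation under ether anesthesia with artificial respiration, pretreated with atropine 1 mg/kg and d-tubocurarine chloride 1 mg/kg. Sympathetic outflow activated electrically at 2.5, 5 or 10 Hz. Carotid pressure responses taken before and after one or more test doses given via jugular vein. Reported as percent change in pressor response.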

[3] = system: Rattus norvegicus; assay: Antihypertensive activity in pithed rat assessed as change in phenylephrine-induced systemic pressor response at 20 mg/kg, iv in presence of 4 mg/kg phenylephrine; format: functional
In short: (§2)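 Ether-anesthetized, artificially respired rats pretreated with atropine 1 mg/kg and d-tubocurarine chloride 1 mg/kg. Carotid arterial pressure recorded; drugs given into the jugular vein. Pressor responses to iv phenylephrine measured before and after one or more iv doses of test compound. Reported as percent change in response.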

[4] = system: Rattus norvegicus; assay: Antihypertensive activity in pithed rat assessed as change in sympathetic outflow activation-induced systemic pressor response at 20 mg/kg, iv at 5 Hz frequency; format: functional; in short: as §1
[5] = system: Rattus norvegicus; assay: Antihypertensive activity in pithed rat assessed as change in sympathetic outflow activation-induced systemic pressor response at 10 mg/kg, iv at 2.5 Hz frequency; format: functional; in short: as §1
[6] = system: Rattus norvegicus; assay: Antihypertensive activity in pithed rat assessed as change in sympathetic outflow activation-induced systemic pressor response at 20 mg/kg, iv at 10 Hz frequency; format: functional; in short: as §1
[7] = system: Rattus norvegicus; assay: Antihypertensive activity in pithed rat assessed as change in phenylephrine-induced systemic pressor response at 20 mg/kg, iv in presence of 2 mg/kg phenylephrine; format: functional; in short: as §2
[8] = system: Rattus norvegicus; assay: Antihypertensive activity in pithed rat assessed as change in sympathetic outflow activation-induced systemic pressor response at 20 mg/kg, iv at 2.5 Hz frequency; format: functional; in short: as §1
[9] = system: Rattus norvegicus; assay: Antihypertensive activity in pithed rat assessed as change in sympathetic outflow activation-induced systemic pressor response at 10 mg/kg, iv at 10 Hz frequency; format: functional; in short: as §1
[10] = system: Rattus norvegicus; assay: Antihypertensive activity in pithed rat assessed as change in phenylephrine-induced systemic pressor response at 10 mg/kg, iv in presence of 4 mg/kg phenylephrine; format: functional; in short: as §2
[11] = system: Rattus norvegicus; assay: Antihypertensive activity in pithed rat assessed as change in phenylephrine-induced systemic pressor response at 10 mg/kg, iv in presence of 2 mg/kg phenylephrine; format: functional; in short: as §2
[12] = system: Rattus norvegicus; assay: Antihypertensive activity in pithed rat assessed as change in sympathetic outflow activation-induced systemic pressor response at 30 mg/kg, iv at 10 Hz frequency; format: functional; in short: as §1
[13] = system: Rattus norvegicus; assay: Antihypertensive activity in pithed rat assessed as change in sympathetic outflow activation-induced systemic pressor response at 30 mg/kg, iv at 2.5 Hz frequency; format: functional; in short: as §1
[14] = system: Rattus norvegicus; assay: Antihypertensive activity in pithed rat assessed as change in phenylephrine-induced systemic pressor response at 30 mg/kg, iv in presence of 2 mg/kg phenylephrine; format: functional; in short: as §2
[15] = system: Rattus norvegicus; assay: Antihypertensive activity in pithed rat assessed as change in sympathetic outflow activation-induced systemic pressor response at 30 mg/kg, iv at 5 Hz frequency; format: functional; in short: as §1
[16] = system: Rattus norvegicus; assay: Antihypertensive activity in pithed rat assessed as change in phenylephrine-induced systemic pressor response at 30 mg/kg, iv in presence of 4 mg/kg phenylephrine; format: functional; in short: as §2
[17] = system: Rattus norvegicus; assay: Antihypertensive activity in pithed rat assessed as change in sympathetic outflow activation-induced systemic pressor response at 5 mg/kg, iv at 2.5 Hz frequency; format: functional; in short: as §1
[18] = system: Rattus norvegicus; assay: Antihypertensive activity in pithed rat assessed as change in phenylephrine-induced systemic pressor response at 5 mg/kg, iv in presence of 2 mg/kg phenylephrine; format: functional; in short: as §2
[19] = system: Rattus norvegicus; assay: Antihypertensive activity in pithed rat assessed as change in sympathetic outflow activation-induced systemic pressor response at 15 mg/kg, iv at 2.5 Hz frequency; format: functional; in short: as §1
[20] = system: Rattus norvegicus; assay: Antihypertensive activity in pithed rat assessed as change in sympathetic outflow activation-induced systemic pressor response at 15 mg/kg, iv at 10 Hz frequency; format: functional; in short: as §1
[21] = system: Rattus norvegicus; assay: Antihypertensive activity in pithed rat assessed as change in sympathetic outflow activation-induced systemic pressor response at 5 mg/kg, iv at 10 Hz frequency; format: functional; in short: as §1
[22] = system: Rattus norvegicus; assay: Antihypertensive activity in pithed rat assessed as change in phenylephrine-induced systemic pressor response at 15 mg/kg, iv in presence of 2 mg/kg phenylephrine; format: functional; in short: as §2
[23] = system: Rattus norvegicus; assay: Antihypertensive activity in pithed rat assessed as change in sympathetic outflow activation-induced systemic pressor response at 5 mg/kg, iv at 5 Hz frequency; format: functional; in short: as §1
[24] = system: Rattus norvegicus; assay: Antihypertensive activity in pithed rat assessed as change in sympathetic outflow activation-induced systemic pressor response at 15 mg/kg, iv at 5 Hz frequency; format: functional; in short: as §1
[25] = system: Rattus norvegicus; assay: Antihypertensive activity in pithed rat assessed as change in phenylephrine-induced systemic pressor response at 5 mg/kg, iv in presence of 4 mg/kg phenylephrine; format: functional; in short: as §2
[26] = system: Rattus norvegicus; assay: Antihypertensive activity in pithed rat assessed as change in phenylephrine-induced systemic pressor response at 15 mg/kg, iv in presence of 4 mg/kg phenylephrine; format: functional; in short: as §2
[27] = system: Rattus norvegicus; assay: Antihypertensive activity in pithed rat assessed as change in sympathetic outflow activation-induced systemic pressor response at 40 mg/kg, iv at 10 Hz frequency; format: functional; in short: as §1
[28] = system: Rattus norvegicus; assay: Antihypertensive activity in pithed rat assessed as change in phenylephrine-induced systemic pressor response at 40 mg/kg, iv in presence of 2 mg/kg phenylephrine; format: functional; in short: as §2
[29] = system: Rattus norvegicus; assay: Antihypertensive activity in pithed rat assessed as change in sympathetic outflow activation-induced systemic pressor response at 40 mg/kg, iv at 2.5 Hz frequency; format: functional; in short: as §1
[30] = system: Rattus norvegicus; assay: Antihypertensive activity in pithed rat assessed as change in sympathetic outflow activation-induced systemic pressor response at 40 mg/kg, iv at 5 Hz frequency; format: functional; in short: as §1
[31] = system: Rattus norvegicus; assay: Antihypertensive activity in pithed rat assessed as change in phenylephrine-induced systemic pressor response at 40 mg/kg, iv in presence of 4 mg/kg phenylephrine; format: functional; in short: as §2
[32] = system: Rattus norvegicus; assay: Antihypertensive activity in pithed rat assessed as change in sympathetic outflow activation-induced systemic pressor response at 1 mg/kg, iv at 2.5 Hz frequency; format: functional; in short: as §1
[33] = system: Rattus norvegicus; assay: Antihypertensive activity in pithed rat assessed as change in sympathetic outflow activation-induced systemic pressor response at 1 mg/kg, iv at 10 Hz frequency; format: functional; in short: as §1
[34] = system: Rattus norvegicus; assay: Antihypertensive activity in pithed rat assessed as change in phenylephrine-induced systemic pressor response at 1 mg/kg, iv in presence of 4 mg/kg phenylephrine; format: functional; in short: as §2
[35] = system: Rattus norvegicus; assay: Antihypertensive activity in pithed rat assessed as change in phenylephrine-induced systemic pressor response at 1 mg/kg, iv in presence of 2 mg/kg phenylephrine; format: functional; in short: as §2
[36] = system: Rattus norvegicus; assay: Antihypertensive activity in pithed rat assessed as change in sympathetic outflow activation-induced systemic pressor response at 1 mg/kg, iv at 5 Hz frequency; format: functional; in short: as §1

N=C(N)N1CCNc2ccc(Cl)cc2C1.O=[N+]([O-])O
Activity [1]: -34 mmHg

CN1CCN(C(=N)N)Cc2ccccc21.O=[N+]([O-])O
Activity [2]: -67% | Activity [1]: -60 mmHg | Activity [3]: -20% | Activity [4]: -83% | Activity [5]: -73% | Activity [6]: -82% | Activity [7]: -26% | Activity [8]: -83% | Activity [9]: -57% | Activity [10]: -5% | Activity [11]: -14%

N=C(N)N1CCN2CCc3cccc(c32)C1.O=[N+]([O-])O
Activity [1]: -12 mmHg

N=C(N)N1CCn2c3c(c4cccc(c42)C1)CCCC3.O=[N+]([O-])O
Activity [1]: -8 mmHg

C[N+]1(C)CCNc2ccccc2C1.[I-]
Activity [2]: 9% | Activity [1]: -46 mmHg | Activity [12]: -35% | Activity [5]: 10% | Activity [13]: -38% | Activity [14]: 44% | Activity [15]: -34% | Activity [9]: 1% | Activity [10]: 39% | Activity [16]: 74% | Activity [11]: 23%

CN1CC[N+](C)(C)Cc2ccccc21.[I-]
Activity [1]: -51 mmHg

CC1CNc2ccccc2C[N+]1(C)C.[I-] (centres undefined)
Activity [1]: -4 mmHg

CCN1CC[N+](C)(CC)Cc2ccccc21.[I-] (centres undefined)
Activity [1]: -21 mmHg

C[N+]1(C)CCNc2ccc(Cl)cc2C1.[I-]
Activity [1]: -4 mmHg

COc1cc2c(cc1OC)NCC[N+](C)(C)C2.[I-]
Activity [1]: 2 mmHg

C[N+]1(C)CCN2CCc3cccc(c32)C1.[I-]
Activity [17]: -42% | Activity [1]: -48 mmHg | Activity [18]: 68% | Activity [19]: -93% | Activity [20]: -91% | Activity [21]: -47% | Activity [22]: 87% | Activity [23]: -40% | Activity [24]: -87% | Activity [25]: 18% | Activity [26]: 12%

C[N+]1(C)CCn2c3c(c4cccc(c42)C1)CCCC3.[I-]
Activity [1]: 3 mmHg

N/C(CN1CCNc2ccccc2C1)=N\O
Activity [1]: -12 mmHg

N=C(N)N1CCNc2ccccc2C1.O=[N+]([O-])O
Activity [1]: -55 mmHg | Activity [3]: 5% | Activity [27]: -86% | Activity [4]: -50% | Activity [6]: -58% | Activity [28]: 3% | Activity [29]: -82% | Activity [30]: -100% | Activity [31]: 10% | Activity [7]: 8% | Activity [8]: -39%

N=C(N)NCCN1CCCCCCC1 [GUANETHIDINE]
Activity [17]: -100% | Activity [32]: -85% | Activity [18]: 160% | Activity [21]: -94% | Activity [33]: -65% | Activity [34]: 57% | Activity [23]: -100% | Activity [35]: 64% | Activity [25]: 105% | Activity [36]: -72%
